According to ChEMBL document CHEMBL1155872, “Molecular features of the prazosin molecule required for activation of Transport-P” (Bioorg Med Chem, 2008):
pIC50: −log10 of the molar value.

Assays:
Assay type in all cases: cell-based
GT1-1 [1] = experiment: Activation of [3H]prazosin uptake at transport-P transporter protein in mouse GT1-1 cells at 10 uM relative to control
In short: (§1)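 GT1-1 GnRH neurones grown in DMEM/Ham's F-12 (1:1) with 10% FBS, plated on poly-D-lysine/laminin-coated wells and used after 2–4 days in culture. Intact cells washed, then incubated 60 min at 37 °C with tracer [³H]prazosin 2 × 10^-10 M plus test compound. Plates iced, washed at 0 °C, solubilised in SDS/NaOH. Radioactivity counted by scintillation and normalised to protein (BCA). Result given as % activation of tracer uptake.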

GT1-1 [2] = experiment: Activation of [3H]prazosin uptake at transport-P transporter protein in mouse GT1-1 cells at 100 uM relative to control; in short: as §1
GT1-1 [3] = experiment: Activation of [3H]prazosin uptake at transport-P transporter protein in mouse GT1-1 cells at 1 uM relative to control; in short: as §1
GT1-1 [4] = experiment: Inhibition of prazosin uptake at transport-P transporter protein in mouse GT1-1 cells at 100 uM relative to desipramine
[5] = Inhibition of prazosin uptake at transport-P transporter protein in mouse GT1-1 cells
In short: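 GT1-1 GnRH neurones were grown on poly-D-lysine/laminin and uptake was run on intact cells after 2–4 days. Incubation was 60 min at 37 °C in DMEM/25 mM Hepes/0.5 mM ascorbate, pH 7.4, with [³H]prazosin 2 × 10^-10 M, unlabelled prazosin 10^-6 M and test compound. Cell-associated radioactivity was normalised to protein. IC50 was taken from concentration–response curves, in triplicate, with each experiment done twice.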

Structure (SMILES)	Activity (GT1-1 [1]) [%]	Activity (GT1-1 [2]) [%]	Activity (GT1-1 [3]) [%]	inhibition (GT1-1 [4]) [%]	pIC50 [5]
COc1cc2nc(N3CCN(C(=O)c4ccco4)CC3)nc(NC(C)=O)c2cc1OC	35	206	0	0	
COc1cc2nc(N3CCN(C(=O)OCc4ccccc4)CC3)nc(N)c2cc1OC	6	0	0	75	
COc1cc2nc(NCc3ccco3)nc(N)c2cc1OC	43	0	26	71	
Nc1nc(N2CCN(C(=O)c3ccco3)CC2)nc2cc3c(cc12)OCCO3	74	163	0	42	
CNc1nc(N2CCN(C(=O)c3ccco3)CC2)nc2cc(OC)c(OC)cc12	55	229	0	0	
COc1cc2nc(N3CCN(C(=O)c4cccs4)CC3)nc(N)c2cc1OC	161		57		
COc1cc2nc(N3CCN(C(C)=O)CC3)nc(N)c2cc1OC	0	61	0	37	
COc1cc2nc(N3CCN(c4ccccc4)CC3)nc(N)c2cc1OC	13	0	0	93	5.28
COc1cc2nc(N3CCN(C(=O)c4ccco4)CC3)nc(O)c2cc1OC	0	0	0	0	
COc1cc2nc(N3CCN(C(=O)C4CCCO4)CC3)nc(N)c2cc1OC (racemic)	0	38	0	41	
COc1cc2nc(N3CCN(C(=O)c4ccco4)CC3)nc(Nc3ccccc3)c2cc1OC	0	0	0	80	5.35
COc1cc2nc(N3CCN(C(=O)C(F)(F)F)CC3)nc(N)c2cc1OC	0	26	0	31	
COc1cc2cnc(N3CCN(C(=O)c4ccco4)CC3)nc2cc1OC	0	0	0	5	
Nc1nc(N2CCN(C(=O)c3ccco3)CC2)nc2ccccc12	0	22	0	64	
COc1cc2nc(N3CCC(C)CC3)nc(N)c2cc1OC	13	0	0	85	
COc1cc2nc(NCCN3CCCCC3)nc(N)c2cc1OC	29	37	13	52	
Nc1nc(N2CCN(C(=O)c3ccccc3)CC2)nc2ccccc12	0	0	0	73	
COc1cc2nc(N3CCN(C(=O)c4ccco4)CC3)nc(NCc3ccccc3)c2cc1OC	0	0	0	69	5.27
CCN(CC)c1nc(N2CCN(C(=O)c3ccco3)CC2)nc2cc(OC)c(OC)cc12	0	0	0	55	4.10
c1ccc(OCCCN2CCCC2)cc1					6.34
COc1cc2nc(N3CCN(C(=O)c4ccco4)CC3)nc(N)c2cc1OC			127		
COc1cc2nc(N3CCN(C(=O)c4ccccc4)CC3)nc(N)c2cc1OC	40	47	0	63	
c1cc2c(cc1OCCCCCN1CCCC1)CCCC2					6.72
COc1cc2nc(N3CCCN(C(=O)c4ccco4)CC3)nc(N)c2cc1OC	31	0	0	82	
COc1cc2nc(N3CCN(C(=O)c4ccco4)CC3)nc(N3CCOCC3)c2cc1OC	0	0	0	61	4.09
